Assay results published in ChEMBL document CHEMBL1145884, “Synthesis and biological activity of novel 1beta-methylcarbapenems with oxyiminopyrrolidinylamide moiety” (2003).
≈ marks a conversion by molar mass, not a printed value.

How the values were obtained:
Staphylococcus aureus [1] = experiment: Antibacterial activity against Staphylococcus aureus SG 511; type: functional
Escherichia coli [2] = experiment: Compound was evaluated for its antibacterial activity against Escherichia coli CCARM 1117 MDR; type: functional
Klebsiella pneumoniae [3] = experiment: Compound was evaluated for its antibacterial activity against Klebsiella pneumoniae 10 ESBL; type: functional
Escherichia coli [4] = experiment: Compound was evaluated for its antibacterial activity against Escherichia coli CCARM 1109 MDR; type: functional
Escherichia coli [5] = experiment: Compound was evaluated for its antibacterial activity against Escherichia coli CCARM 1112 MDR; type: functional
Escherichia coli [6] = experiment: Compound was evaluated for its antibacterial activity against Escherichia coli CCARM 1111 MDR; type: functional
Escherichia coli [7] = experiment: Compound was evaluated for its antibacterial activity against Escherichia coli DC 2; type: functional
[8] = Compound was evaluated for its relative half life of hydrolysis to meropenem by partially purified porcine renal dihydropeptidase-I (DHP-I); type: functional; conditions: Sus scrofa
Salmonella typhimurium [9] = experiment: Compound was evaluated for its antibacterial activity against Salmonella Typhimurium 1; type: functional, Salmonella enterica subsp. enterica serovar Typhimurium; conditions: Salmonella enterica
Pseudomonas aeruginosa [10] = experiment: Compound was evaluated for its antibacterial activity against Pseudomonas aeruginosa ATCC 27853; type: functional
Salmonella enteritidis [11] = experiment: Compound was evaluated for its antibacterial activity against […] enteritidis 3; type: functional, Salmonella enterica subsp. enterica serovar Enteritidis; conditions: Salmonella enterica
Pseudomonas aeruginosa [12] = experiment: Antibacterial activity against Pseudomonas aeruginosa 9027; type: functional
Summary of the method: (§1)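 MIC was determined by agar dilution on Mueller–Hinton medium.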

Escherichia coli [13] = experiment: Compound was evaluated for its antibacterial activity against Escherichia coli CCARM 1113 MDR; type: functional
Klebsiella pneumoniae [14] = experiment: Compound was evaluated for its antibacterial activity against Klebsiella pneumoniae 2 ESBL; type: functional
Pseudomonas aeruginosa [15] = experiment: Compound was evaluated for its antibacterial activity against Pseudomonas aeruginosa 2 MDR; type: functional
Escherichia coli [16] = experiment: Compound was evaluated for its antibacterial activity against Escherichia coli DC 0; type: functional
Escherichia coli [17] = experiment: Compound was evaluated for its antibacterial activity against Escherichia coli CCARM 1116 MDR; type: functional
Escherichia coli [18] = experiment: Compound was evaluated for its antibacterial activity against Escherichia coli CCARM 1115 MDR; type: functional
Klebsiella pneumoniae [19] = experiment: Compound was evaluated for its antibacterial activity against Klebsiella pneumoniae 8 ESBL; type: functional
Klebsiella pneumoniae [20] = experiment: Compound was evaluated for its antibacterial activity against Klebsiella pneumoniae 7 ESBL; type: functional
Salmonella enteritidis [21] = experiment: Compound was evaluated for its antibacterial activity against […] enteritidis 2; type: functional, Salmonella enterica subsp. enterica serovar Enteritidis; conditions: Salmonella enterica
Pseudomonas aeruginosa [22] = experiment: Antibacterial activity against Pseudomonas aeruginosa 1771M; type: functional; summary of the method: as §1
Salmonella enteritidis [23] = experiment: Compound was evaluated for its antibacterial activity against […] enteritidis 1; type: functional, Salmonella enterica subsp. enterica serovar Enteritidis; conditions: Salmonella enterica
Salmonella typhimurium [24] = experiment: Compound was evaluated for its antibacterial activity against Salmonella Typhimurium 2; type: functional, Salmonella enterica subsp. enterica serovar Typhimurium; conditions: Salmonella enterica
Klebsiella pneumoniae [25] = experiment: Compound was evaluated for its antibacterial activity against Klebsiella pneumoniae 1 ESBL; type: functional
Klebsiella aerogenes = experiment: Antibacterial activity against Klebsiella aerogenes 1522E; type: functional; summary of the method: as §1
Pseudomonas aeruginosa [26] = experiment: Antibacterial activity against Pseudomonas aeruginosa 1592E
Escherichia coli [27] = experiment: Compound was evaluated for its antibacterial activity against Escherichia coli CCARM 1110 MDR; type: functional
Escherichia coli [28] = experiment: Antibacterial activity against Escherichia coli 1507E; type: functional; summary of the method: as §1
Klebsiella oxytoca = experiment: Compound was evaluated for its antibacterial activity against Klebsiella oxytoca 1082E; type: functional
Streptococcus pyogenes = experiment: Antibacterial activity against Streptococcus pyogenes 308A; type: functional
Staphylococcus aureus [29] = experiment: Antibacterial activity against Staphylococcus aureus 285; type: functional
Escherichia coli [30] = experiment: Compound was evaluated for its antibacterial activity against Escherichia coli TEM; type: functional
Escherichia coli [31] = experiment: Compound was evaluated for its antibacterial activity against Escherichia coli CCARM 1108 MDR; type: functional
Escherichia coli [32] = experiment: Antibacterial activity against Escherichia coli 078; type: functional; summary of the method: as §1
Pseudomonas aeruginosa [33] = experiment: Compound was evaluated for its antibacterial activity against Pseudomonas aeruginosa 3 MDR; type: functional
Escherichia coli [34] = experiment: Compound was evaluated for its antibacterial activity against Escherichia coli 0157:H7; type: functional
Klebsiella pneumoniae [35] = experiment: Compound was evaluated for its antibacterial activity against Klebsiella pneumoniae 3 ESBL; type: functional
Pseudomonas aeruginosa [36] = experiment: Compound was evaluated for its antibacterial activity against Pseudomonas aeruginosa 1 MDR; type: functional
Klebsiella pneumoniae [37] = experiment: Compound was evaluated for its antibacterial activity against Klebsiella pneumoniae 4 ESBL; type: functional
Salmonella typhimurium [38] = experiment: Antibacterial activity against Salmonella Typhimurium; type: functional, Salmonella enterica subsp. enterica serovar Typhimurium; conditions: Salmonella enterica; summary of the method: as §1
Klebsiella pneumoniae [39] = experiment: Compound was evaluated for its antibacterial activity against Klebsiella pneumoniae 6 ESBL; type: functional
Enterobacter cloacae [40] = experiment: Compound was evaluated for its antibacterial activity against Enterobacter cloacae P99; type: functional
Escherichia coli [41] = experiment: Compound was evaluated for its antibacterial activity against Escherichia coli CCARM 1114 MDR; type: functional
Klebsiella pneumoniae [42] = experiment: Compound was evaluated for its antibacterial activity against Klebsiella pneumoniae 5 ESBL; type: functional
Escherichia coli [43] = experiment: Compound was evaluated for its antibacterial activity against Escherichia coli ATCC 25922; type: functional
Staphylococcus aureus [44] = experiment: Antibacterial activity against Staphylococcus aureus 503; type: functional
Salmonella enteritidis [45] = experiment: Compound was evaluated for its antibacterial activity against […] enteritidis; type: functional, Salmonella enterica subsp. enterica serovar Enteritidis; conditions: Salmonella enterica
Shigella flexneri = experiment: Compound was evaluated for its antibacterial activity against Shigella flexneri ATCC 9199; type: functional
Klebsiella pneumoniae [46] = experiment: Compound was evaluated for its antibacterial activity against Klebsiella pneumoniae 9 ESBL; type: functional
Shigella sonnei = experiment: Compound was evaluated for its antibacterial activity against Shigella sonnei ATCC 9290; type: functional
Salmonella typhimurium [47] = experiment: Compound was evaluated for its antibacterial activity against Salmonella Typhimurium; type: functional, Salmonella enterica subsp. enterica serovar Typhimurium; conditions: Salmonella enterica
Enterobacter cloacae [48] = experiment: Antibacterial activity against Enterobacter cloacae 1321E; type: functional; summary of the method: as §1

Compound `C[C@@H](O)[C@H]1C(=O)N2C(C(=O)O)=C(S[C@@H]3CN[C@H](C(=O)N4CC/C(=N/O)C4)C3)[C@H](C)[C@H]12` has an MIC (Staphylococcus aureus [1]) of 0.195 µg/mL (≈ 0.445 µM), an MIC (Escherichia coli [2]) of 0.03 µg/mL (≈ 0.0684 µM) and an MIC (Klebsiella pneumoniae [3]) of 0.016 µg/mL (≈ 0.0365 µM). For the same compound, the MIC (Escherichia coli [4]) was 0.06 µg/mL (≈ 0.137 µM), the MIC (Escherichia coli [5]) was 0.016 µg/mL (≈ 0.0365 µM) and the MIC (Escherichia coli [6]) was 0.016 µg/mL (≈ 0.0365 µM). For the same compound, the MIC (Escherichia coli [7]) was 0.016 µg/mL (≈ 0.0365 µM), the relative t1/2 (DHP-I hydrolysis vs meropenem) [8] was 1.03 and the MIC (Salmonella typhimurium [9]) was 0.016 µg/mL (≈ 0.0365 µM). For the same compound, the MIC (Pseudomonas aeruginosa [10]) was 1 µg/mL (≈ 2.28 µM), the MIC (Salmonella enteritidis [11]) was 0.016 µg/mL (≈ 0.0365 µM) and the MIC (Pseudomonas aeruginosa [12]) was 0.391 µg/mL (≈ 0.892 µM). The MIC (Escherichia coli [13]) was 0.06 µg/mL (≈ 0.137 µM), the MIC (Klebsiella pneumoniae [14]) was 0.03 µg/mL (≈ 0.0684 µM) and the MIC (Pseudomonas aeruginosa [15]) was 8 µg/mL (≈ 18.2 µM). The MIC (Escherichia coli [16]) was 0.03 µg/mL (≈ 0.0684 µM), the MIC (Escherichia coli [17]) was 0.016 µg/mL (≈ 0.0365 µM) and the MIC (Escherichia coli [18]) was 0.03 µg/mL (≈ 0.0684 µM). For the same compound, the MIC (Klebsiella pneumoniae [19]) was 0.25 µg/mL (≈ 0.57 µM), the MIC (Klebsiella pneumoniae [20]) was 0.06 µg/mL (≈ 0.137 µM) and the MIC (Salmonella enteritidis [21]) was ≤ 0.008 µg/mL. For the same compound, the MIC (Pseudomonas aeruginosa [22]) was 0.195 µg/mL (≈ 0.445 µM), the MIC (Salmonella enteritidis [23]) was 0.016 µg/mL (≈ 0.0365 µM) and the MIC (Salmonella typhimurium [24]) was 0.03 µg/mL (≈ 0.0684 µM). For the same compound, the MIC (Klebsiella pneumoniae [25]) was 0.03 µg/mL (≈ 0.0684 µM), the MIC (Klebsiella aerogenes) was 0.025 µg/mL (≈ 0.057 µM) and the MIC (Pseudomonas aeruginosa [26]) was 0.391 µg/mL (≈ 0.892 µM). The MIC (Escherichia coli [27]) was 0.06 µg/mL (≈ 0.137 µM), the MIC (Escherichia coli [28]) was 0.025 µg/mL (≈ 0.057 µM) and the MIC (Klebsiella oxytoca) was 0.13 µg/mL (≈ 0.296 µM). It also gave an MIC (Streptococcus pyogenes) of 0.013 µg/mL (≈ 0.0296 µM), an MIC (Staphylococcus aureus [29]) of 0.195 µg/mL (≈ 0.445 µM) and an MIC (Escherichia coli [30]) of 0.016 µg/mL (≈ 0.0365 µM). For the same compound, the MIC (Escherichia coli [31]) was 0.03 µg/mL (≈ 0.0684 µM), the MIC (Escherichia coli [32]) was 0.025 µg/mL (≈ 0.057 µM) and the MIC (Pseudomonas aeruginosa [33]) was 8 µg/mL (≈ 18.2 µM). It also gave an MIC (Escherichia coli [34]) of 0.016 µg/mL (≈ 0.0365 µM), an MIC (Klebsiella pneumoniae [35]) of 0.13 µg/mL (≈ 0.296 µM) and an MIC (Pseudomonas aeruginosa [36]) of 1 µg/mL (≈ 2.28 µM). For the same compound, the MIC (Klebsiella pneumoniae [37]) was 0.03 µg/mL (≈ 0.0684 µM), the MIC (Salmonella typhimurium [38]) was 0.025 µg/mL (≈ 0.057 µM) and the MIC (Klebsiella pneumoniae [39]) was 0.03 µg/mL (≈ 0.0684 µM). It also gave an MIC (Enterobacter cloacae [40]) of 0.13 µg/mL (≈ 0.296 µM), an MIC (Escherichia coli [41]) of 0.13 µg/mL (≈ 0.296 µM) and an MIC (Klebsiella pneumoniae [42]) of 0.016 µg/mL (≈ 0.0365 µM). It also gave an MIC (Escherichia coli [43]) of 0.016 µg/mL (≈ 0.0365 µM), an MIC (Staphylococcus aureus [44]) of 0.098 µg/mL (≈ 0.223 µM) and an MIC (Salmonella enteritidis [45]) of 0.016 µg/mL (≈ 0.0365 µM). The MIC (Shigella flexneri) was 0.016 µg/mL (≈ 0.0365 µM), the MIC (Klebsiella pneumoniae [46]) was 0.03 µg/mL (≈ 0.0684 µM) and the MIC (Shigella sonnei) was 0.016 µg/mL (≈ 0.0365 µM). For the same compound, the MIC (Salmonella typhimurium [47]) was 0.03 µg/mL (≈ 0.0684 µM) and the MIC (Enterobacter cloacae [48]) was 0.013 µg/mL (≈ 0.0296 µM).
